ChEMBL document CHEMBL5661969, “Preclinical evaluation of a potent novel DNA-dependent protein kinase inhibitor NU7441” (Cancer Res, 2006)
pIC50: −log10 of the molar value.

Tests used:
[1] = Inhibition of DNA-PK in Chinese hamster DNA-PK proficient V3-YAC cells assessed as potentiation of etoposide-induced cytotoxicity by measuring etoposide LD90 at 0.5 umol/L measured after 16 hrs by crystal violet staining based assay; parameters: species or system Cricetulus griseus; conditions: dose 0.5 µmol/L, condition cancer
[2] = Inhibition of DNA-PK in Chinese hamster DNA-PK proficient V3-YAC cells assessed as potentiation of etoposide-induced cytotoxicity by measuring fold change in etoposide LD90 at 0.5 umol/L measured after 16 hrs by crystal violet staining based assay relative to etoposide alone; parameters: species or system Cricetulus griseus; conditions: dose 0.5 µmol/L, condition cancer
In short: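 V3-YAC Chinese hamster ovary cells (human DNA-PKcs YAC, kept in 500 μg/mL G-418), RPMI 1640/10% FBS. Cells reseeded drug-free, colonies crystal violet stained after 10–14 days; LD90 ratio without/with inhibitor (DMR90).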

[3] = Cytotoxicity against Chinese hamster DNA-PK deficient V3 cells assessed as reduction in cell survival at 0.5 umol/L measured after 16 hrs in presence of etoposide by crystal violet staining based assay; type: toxicity, Cricetulus griseus; conditions: v3, 16 h, 0.5 µM, dose 0.5 µmol/L
In short: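 Exponentially growing cells exposed 16 h to agent (0.5 or 1.0 μmol/L), with or without etoposide or doxorubicin, at 0.5% DMSO final; controls get DMSO alone. Cells are then trypsinized, reseeded at 100–100,000 per dish in drug-free medium and grown 10–14 days. Colonies stained with crystal violet and counted automatically.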

[4] = Growth inhibition of human SW620 cells at 1 umol/L measured after 5 days by crystal violet staining based assay relative to control; type: toxicity, cell-based, SW-620; conditions: dose 1 µmol/L, time 5 day, read-out: GI
In short: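 LoVo and SW620 cells in 96-well plates under 5-day continuous exposure to agent, and growth measured relative to control.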

SW-620 = experiment: Induction of DNA damage in human SW620 cells assessed as formation of gammaH2AX phosphorylation foci per cell at 1 umol/L measured after 1 hr by DAPI staining based immunofluorescence microscopic analysis; type: toxicity; conditions: sw-620, 1 h, 1 µM, dose 1 µmol/L
In short: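 SW620 cells on coverslips at 50–70% confluence, preincubated 1 h ± 1 μmol/L agent, then 1 μmol/L etoposide for 1 h, washed three times, and kept ± agent for up to 24 h. Fixation in −20 °C methanol, then anti-γH2AX Ser139 antibody with FITC secondary and DAPI mounting. Foci counted in 30 nuclei from three areas per sample, in triplicate.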

[5] = Tmax in BALB/c mouse at 5 mg/kg, iv by HPLC analysis; type: ADME, organism-based; conditions: in vivo
In short: (§1)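 Female BALB/c mice dosed 5 mg/kg i.v. in 10% DMSO/10% cyclodextrin in saline, or 10 mg/kg i.p. or orally at 1 mg/mL in 40% PEG400/saline. Plasma taken at 5, 10, 15, 30, 60, 90, 120, 180, 240 and 360 min, three mice per time. Acetonitrile precipitation, C18 HPLC with UV detection at 329 nm against a plasma standard curve. Parameters derived from mean concentrations.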

[6] = Tmax in BALB/c mouse at 10 mg/kg, po by HPLC analysis; type: ADME, organism-based; conditions: in vivo; in short: as §1
[7] = AUClast in BALB/c mouse at 10 mg/kg, po by HPLC analysis; type: ADME, organism-based; conditions: in vivo; in short: as §1
[8] = AUClast in BALB/c mouse at 10 mg/kg, ip by HPLC analysis; type: ADME, organism-based; conditions: in vivo; in short: as §1
[9] = Clearance in BALB/c mouse at 10 mg/kg, ip by HPLC analysis; type: ADME, organism-based; conditions: in vivo; in short: as §1
[10] = Ratio of drug level in tumor to plasma of human SW620 cell xenografted athymic nude CD1 mouse at 10 mg/kg, ip measured after 15 mins by HPLC analysis; type: ADME, organism-based; conditions: tumor and plasma
In short: (§2)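 Female CD-1 nu/nu mice bearing s.c. flank SW620 tumours (1×10^7 cells, ~650 mm³ at 10–14 days) given 10 mg/kg i.p. Tissues snap frozen, homogenised 1:3 in PBS. Acetonitrile precipitation, C18 HPLC with acetate pH 5/acetonitrile 75:25 mobile phase, UV 329 nm; tissue levels by method of addition. Tissue/plasma ratio, mean of three mice per time.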

[11] = Ratio of drug level in tumor to plasma of human SW620 cell xenografted athymic nude CD1 mouse at 10 mg/kg, ip measured after 30 mins by HPLC analysis; type: ADME, organism-based; conditions: tumor and plasma; in short: as §2
[12] = Ratio of drug level in tumor to plasma of human SW620 cell xenografted athymic nude CD1 mouse at 10 mg/kg, ip measured after 60 mins by HPLC analysis; type: ADME, organism-based; conditions: tumor and plasma; in short: as §2
[13] = Ratio of drug level in tumor to plasma of human SW620 cell xenografted athymic nude CD1 mouse at 10 mg/kg, ip measured after 90 mins by HPLC analysis; type: ADME, organism-based; conditions: tumor and plasma; in short: as §2
[14] = Ratio of drug level in tumor to plasma of human SW620 cell xenografted athymic nude CD1 mouse at 10 mg/kg, ip measured after 240 mins by HPLC analysis; type: ADME, organism-based; conditions: tumor and plasma; in short: as §2
[15] = Ratio of drug level in brain to plasma of human SW620 cell xenografted athymic nude CD1 mouse at 10 mg/kg, ip measured after 30 mins by HPLC analysis; type: ADME, organism-based; conditions: brain and plasma, read-out: BPR; in short: as §2
[16] = Ratio of drug level in brain to plasma of human SW620 cell xenografted athymic nude CD1 mouse at 10 mg/kg, ip measured after 240 mins by HPLC analysis; type: ADME, organism-based; conditions: brain and plasma, read-out: BPR; in short: as §2
[17] = Ratio of drug level in kidney to plasma of human SW620 cell xenografted athymic nude CD1 mouse at 10 mg/kg, ip measured after 15 mins by HPLC analysis; type: ADME, organism-based; conditions: kidney and plasma; in short: as §2
[18] = Ratio of drug level in kidney to plasma of human SW620 cell xenografted athymic nude CD1 mouse at 10 mg/kg, ip measured after 60 mins by HPLC analysis; type: ADME, organism-based; in short: as §2
[19] = Ratio of drug level in liver to plasma of human SW620 cell xenografted athymic nude CD1 mouse at 10 mg/kg, ip measured after 15 mins by HPLC analysis; type: ADME, organism-based; in short: as §2
[20] = Ratio of drug level in liver to plasma of human SW620 cell xenografted athymic nude CD1 mouse at 10 mg/kg, ip measured after 90 mins by HPLC analysis; type: ADME, organism-based; in short: as §2
[21] = Ratio of drug level in spleen to plasma of human SW620 cell xenografted athymic nude CD1 mouse at 10 mg/kg, ip measured after 240 mins by HPLC analysis; type: ADME, organism-based; in short: as §2
[22] = In vivo inhibition of DNA-PK in human SW620 cells xenografted athymic nude CD1 mouse assessed as potentiation of etoposide phosphate-induced antitumor activity by measuring tumor growth delay at 10 mg/kg, ip administered 5 times daily for 5 days (reference value: 2.7 day); type: functional, SW-620; conditions: time 5 day
In short: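 CD-1 nude mice carry palpable s.c. SW620 xenografts (~5×5 mm, 8-10 days), five per group. Treated i.p. daily for 5 days with saline, agent in 40% PEG 400/saline, etoposide phosphate 11.35 mg/kg (equal to 10 mg/kg etoposide), or both, agent given immediately before etoposide phosphate. Read-outs are median relative tumour volume, time to 4× volume (growth delay) and body weight.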

[23] = target: DNA-dependent protein kinase catalytic subunit (Homo sapiens, UniProt P78527); experiment: Inhibition of human HeLa cell nuclear extract purified DNA-PK using p53 peptide as substrate by ELISA
Sequence of DNA-dependent protein kinase catalytic subunit (P78527 whole entry): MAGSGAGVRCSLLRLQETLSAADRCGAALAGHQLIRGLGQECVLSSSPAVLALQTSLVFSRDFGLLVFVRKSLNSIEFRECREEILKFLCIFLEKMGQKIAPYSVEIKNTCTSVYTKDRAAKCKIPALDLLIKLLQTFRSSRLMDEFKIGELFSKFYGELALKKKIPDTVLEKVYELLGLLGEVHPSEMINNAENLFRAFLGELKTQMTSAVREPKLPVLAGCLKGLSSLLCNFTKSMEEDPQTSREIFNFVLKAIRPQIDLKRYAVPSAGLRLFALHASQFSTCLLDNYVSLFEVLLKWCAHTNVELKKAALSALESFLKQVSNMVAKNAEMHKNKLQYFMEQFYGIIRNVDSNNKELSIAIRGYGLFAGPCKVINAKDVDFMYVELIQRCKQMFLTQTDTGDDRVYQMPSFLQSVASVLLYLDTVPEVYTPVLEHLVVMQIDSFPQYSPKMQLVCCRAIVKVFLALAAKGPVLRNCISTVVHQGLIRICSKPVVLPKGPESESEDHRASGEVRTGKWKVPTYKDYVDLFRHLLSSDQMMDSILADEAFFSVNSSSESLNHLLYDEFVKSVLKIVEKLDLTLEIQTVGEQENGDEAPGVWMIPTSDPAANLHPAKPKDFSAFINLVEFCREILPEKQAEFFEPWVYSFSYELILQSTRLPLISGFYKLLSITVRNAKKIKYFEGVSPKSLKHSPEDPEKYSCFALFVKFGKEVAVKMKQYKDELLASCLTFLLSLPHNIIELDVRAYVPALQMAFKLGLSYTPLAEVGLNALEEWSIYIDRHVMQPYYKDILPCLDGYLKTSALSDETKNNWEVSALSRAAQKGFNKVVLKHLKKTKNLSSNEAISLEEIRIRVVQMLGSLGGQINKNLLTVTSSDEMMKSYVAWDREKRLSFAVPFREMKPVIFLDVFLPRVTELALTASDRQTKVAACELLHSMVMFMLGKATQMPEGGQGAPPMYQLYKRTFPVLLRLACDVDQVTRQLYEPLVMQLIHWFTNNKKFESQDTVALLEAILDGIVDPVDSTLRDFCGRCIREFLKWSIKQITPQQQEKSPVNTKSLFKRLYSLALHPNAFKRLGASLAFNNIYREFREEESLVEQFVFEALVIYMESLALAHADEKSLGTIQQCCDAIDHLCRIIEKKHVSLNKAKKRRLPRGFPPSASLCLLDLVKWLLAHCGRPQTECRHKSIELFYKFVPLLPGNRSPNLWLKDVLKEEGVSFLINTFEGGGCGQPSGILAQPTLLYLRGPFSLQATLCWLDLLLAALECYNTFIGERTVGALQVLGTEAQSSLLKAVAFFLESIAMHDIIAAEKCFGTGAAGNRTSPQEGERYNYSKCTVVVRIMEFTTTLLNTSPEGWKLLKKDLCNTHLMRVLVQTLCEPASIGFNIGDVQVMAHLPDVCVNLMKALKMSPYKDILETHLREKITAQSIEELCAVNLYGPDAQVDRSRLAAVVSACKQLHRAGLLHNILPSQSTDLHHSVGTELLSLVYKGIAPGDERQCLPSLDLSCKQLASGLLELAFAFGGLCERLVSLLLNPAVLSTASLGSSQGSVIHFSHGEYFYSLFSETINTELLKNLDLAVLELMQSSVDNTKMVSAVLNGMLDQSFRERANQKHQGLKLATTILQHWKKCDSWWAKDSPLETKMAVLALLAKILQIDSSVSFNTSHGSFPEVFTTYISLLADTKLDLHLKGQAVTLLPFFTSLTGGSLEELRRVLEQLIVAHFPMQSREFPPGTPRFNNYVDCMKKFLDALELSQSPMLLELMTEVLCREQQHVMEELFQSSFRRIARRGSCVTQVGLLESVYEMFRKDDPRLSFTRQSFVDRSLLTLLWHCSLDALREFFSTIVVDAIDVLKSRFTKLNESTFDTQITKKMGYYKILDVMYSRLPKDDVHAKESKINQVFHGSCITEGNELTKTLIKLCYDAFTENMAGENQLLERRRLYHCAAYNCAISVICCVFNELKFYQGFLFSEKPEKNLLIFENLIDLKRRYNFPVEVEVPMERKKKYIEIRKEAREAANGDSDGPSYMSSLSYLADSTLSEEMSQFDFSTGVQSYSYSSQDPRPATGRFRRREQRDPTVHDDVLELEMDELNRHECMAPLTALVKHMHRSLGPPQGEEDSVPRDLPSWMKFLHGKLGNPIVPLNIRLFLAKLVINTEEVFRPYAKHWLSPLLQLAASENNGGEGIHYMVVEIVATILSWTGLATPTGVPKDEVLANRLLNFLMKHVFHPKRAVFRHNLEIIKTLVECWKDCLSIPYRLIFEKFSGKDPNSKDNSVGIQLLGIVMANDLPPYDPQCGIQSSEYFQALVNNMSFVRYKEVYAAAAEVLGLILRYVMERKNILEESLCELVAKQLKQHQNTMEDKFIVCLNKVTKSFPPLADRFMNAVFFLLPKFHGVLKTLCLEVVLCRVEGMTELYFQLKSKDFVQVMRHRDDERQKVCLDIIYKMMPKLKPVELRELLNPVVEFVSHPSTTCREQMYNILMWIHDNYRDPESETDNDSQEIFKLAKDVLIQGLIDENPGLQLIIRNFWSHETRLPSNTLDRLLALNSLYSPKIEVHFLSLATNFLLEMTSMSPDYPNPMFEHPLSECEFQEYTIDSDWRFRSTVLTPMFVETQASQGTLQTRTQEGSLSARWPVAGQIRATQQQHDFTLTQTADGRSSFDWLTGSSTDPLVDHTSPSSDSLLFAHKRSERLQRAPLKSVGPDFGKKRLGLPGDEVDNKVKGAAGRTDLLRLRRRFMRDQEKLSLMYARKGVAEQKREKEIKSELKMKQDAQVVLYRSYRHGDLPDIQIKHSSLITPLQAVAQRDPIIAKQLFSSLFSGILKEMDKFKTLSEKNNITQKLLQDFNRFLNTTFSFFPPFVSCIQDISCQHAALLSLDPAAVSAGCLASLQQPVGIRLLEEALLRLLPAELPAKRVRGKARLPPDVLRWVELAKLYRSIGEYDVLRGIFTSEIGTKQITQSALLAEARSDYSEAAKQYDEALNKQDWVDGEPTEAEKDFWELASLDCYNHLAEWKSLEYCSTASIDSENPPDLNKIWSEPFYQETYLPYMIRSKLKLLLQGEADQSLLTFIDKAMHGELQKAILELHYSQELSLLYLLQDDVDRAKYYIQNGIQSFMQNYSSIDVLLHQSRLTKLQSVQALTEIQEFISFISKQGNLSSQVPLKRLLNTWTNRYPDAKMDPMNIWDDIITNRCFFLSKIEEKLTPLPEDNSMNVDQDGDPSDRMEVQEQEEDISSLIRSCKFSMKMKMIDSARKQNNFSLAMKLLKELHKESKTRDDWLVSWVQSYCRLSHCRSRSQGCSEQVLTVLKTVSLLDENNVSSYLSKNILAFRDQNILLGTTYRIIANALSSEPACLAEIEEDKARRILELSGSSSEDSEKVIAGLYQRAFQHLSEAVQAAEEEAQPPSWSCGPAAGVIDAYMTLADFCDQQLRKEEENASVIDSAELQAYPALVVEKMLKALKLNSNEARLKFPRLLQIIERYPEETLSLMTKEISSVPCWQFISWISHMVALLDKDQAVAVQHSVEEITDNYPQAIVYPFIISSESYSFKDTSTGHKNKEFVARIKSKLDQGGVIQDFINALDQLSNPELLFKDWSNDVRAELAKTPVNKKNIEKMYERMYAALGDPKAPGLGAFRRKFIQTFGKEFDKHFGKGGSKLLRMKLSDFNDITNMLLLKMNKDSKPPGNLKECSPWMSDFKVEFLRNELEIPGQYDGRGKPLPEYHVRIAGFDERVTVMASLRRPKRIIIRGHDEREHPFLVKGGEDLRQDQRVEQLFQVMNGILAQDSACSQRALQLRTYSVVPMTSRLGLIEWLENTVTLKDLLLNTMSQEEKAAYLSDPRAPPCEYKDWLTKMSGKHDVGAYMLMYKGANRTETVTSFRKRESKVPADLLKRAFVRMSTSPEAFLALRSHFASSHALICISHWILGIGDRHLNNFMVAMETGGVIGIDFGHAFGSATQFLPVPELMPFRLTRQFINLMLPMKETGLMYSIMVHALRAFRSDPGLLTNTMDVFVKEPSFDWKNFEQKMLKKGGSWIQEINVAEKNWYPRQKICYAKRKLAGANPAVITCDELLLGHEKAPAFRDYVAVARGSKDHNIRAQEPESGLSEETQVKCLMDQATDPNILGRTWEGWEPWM

Q: With O=c1cc(N2CCOCC2)oc2c(-c3cccc4c3sc3ccccc34)cccc12 as the molecule, how does the LD90 [1] read?
A: 0.8 µmol/L

Q: And the “fold change (FC)” value [2]?
A: 2.3

Q: What about the Activity [3] of the same molecule?
A: Toxic

Q: What about the inhibition at 120 h, 1 µM [4] of the same molecule?
A: 8%

Q: What about the Activity (SW-620) of the same molecule?
A: 0.13

Q: And the Tmax [5]?
A: 5 min

Q: What about the Tmax [6] of the same molecule?
A: 30 min

Q: And the AUC(0-t) [7]?
A: 817 ng·h/mL

Q: And the AUC(0-t) [8]?
A: 2500 ng·h/mL

Q: What about the CL/F [9] of the same molecule?
A: 66 mL/min/kg

Q: What about the Kp at 0.25 h [10] of the same molecule?
A: 0.38

Q: What about the Kp at 0.5 h [11] of the same molecule?
A: 1.4

Q: And the Kp at 1 h [12]?
A: 0.44

Q: And the Kp at 1.5 h [13]?
A: 1.5

Q: What about the Kp at 4 h [14] of the same molecule?
A: 4.6

Q: What about the Kp at 0.5 h [15] of the same molecule?
A: 2.2

Q: And the Kp at 4 h [16]?
A: 6.2

Q: And the Kp at 0.25 h [17]?
A: 4.2

Q: And the Kp at 1 h [18]?
A: 3.6

Q: And the Kp at 0.25 h [19]?
A: 6.4

Q: And the Kp at 1.5 h [20]?
A: 19

Q: What about the Kp at 4 h [21] of the same molecule?
A: 19

Q: And the Time [22]?
A: 5.4 days

Q: What about the pIC50 [23] of the same molecule?
A: 7.85
